How the values were obtained:
Rattus norvegicus [1] = organism: Rattus norvegicus; assay: Number of T4 binding sites in rat liver from TCDD treated rats; format: functional
In short: (§1)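 Male Sprague–Dawley rats (200–250 g), five per group, gavaged with TCDD (0, 12, 25, 37 or 50 µg/kg) in corn oil at 0.1 mL/kg; controls got corn oil. Livers were taken after 9 days and pooled per group. Nuclear extract (10 µg protein, buffer B, pH 7.6) was incubated 2 h at 25 °C with 0.1–2.4 nM [125I]T4. Bound ligand was isolated on Sephadex G-25, specific binding taken as total minus excess-T4, Scatchard analysis, duplicates.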

Rattus norvegicus [2] = assay: Number of T4 binding sites in rat liver from TCDD treated rats at a dose of 12 ug/Kg; format: functional; in short: as §1
Rattus norvegicus [3] = assay: Number of T4 binding sites in rat liver from TCDD treated rats at a dose of 25 ug/Kg; format: functional; in short: as §1
Rattus norvegicus [4] = assay: Number of T4 binding sites in rat liver from TCDD treated rats at a dose of 37 ug/Kg; format: functional; in short: as §1
Rattus norvegicus [5] = assay: Number of T4 binding sites in rat liver from TCDD treated rats at a dose of 50 ug/Kg; format: functional; in short: as §1
Rattus norvegicus [6] = organism: Rattus norvegicus; assay: Body weight (after treatment) was determined; format: functional
In short: (§2)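 Male Sprague–Dawley rats (200–250 g, 6 weeks old), in groups of five, were dosed by gavage with TCDD at 0, 12, 25, 37 or 50 µg/kg body weight in corn oil (0.1 mL/kg). Controls received corn oil alone. Animals were killed by CO2 9 days after dosing.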

Rattus norvegicus [7] = assay: Body weight was determined in TCDD-treated rat at a dose of 12 ug/Kg; format: functional; in short: as §2
Rattus norvegicus [8] = assay: Body weight was determined in TCDD-treated rats at a dose of 25 ug/Kg; format: functional; in short: as §2
Rattus norvegicus [9] = assay: Body weight was determined in TCDD-treated rats at a dose of 37 ug/Kg; format: functional; in short: as §2
Rattus norvegicus [10] = assay: Body weight was determined in TCDD-treated rats at a dose of 50 ug/Kg; format: functional; in short: as §2
Rattus norvegicus [11] = assay: Liver weight was determined in TCDD-treated rat at a dose of 12 ug/Kg; format: functional; in short: as §2
Rattus norvegicus [12] = assay: Liver weight was determined in TCDD-treated rats at a dose of 25 ug/Kg; format: functional; in short: as §2
Rattus norvegicus [13] = assay: Liver weight was determined in TCDD-treated rats at a dose of 37 ug/Kg; format: functional; in short: as §2
Rattus norvegicus [14] = assay: Liver weight was determined in TCDD-treated rats at a dose of 50 ug/Kg; format: functional; in short: as §2
Rattus norvegicus [15] = organism: Rattus norvegicus; assay: Liver weight was determined in rats; format: functional; in short: as §2
Rattus norvegicus [16] = assay: Serum T4 level was determined in TCDD-treated rat at a dose of 12 ug/Kg; format: functional, organism-based; in short: as §2
Rattus norvegicus [17] = assay: Serum T4 level was determined in TCDD-treated rat at a dose of 25 ug/Kg; format: functional, organism-based; in short: as §2
Rattus norvegicus [18] = assay: Serum T4 level was determined in TCDD-treated rat at a dose of 37 ug/kg; format: functional, organism-based; in short: as §2
Rattus norvegicus [19] = assay: Serum T4 level was determined in TCDD-treated rat at a dose of 50 ug/Kg; format: functional, organism-based; in short: as §2
Rattus norvegicus [20] = organism: Rattus norvegicus; assay: Serum T4 level was determined in rats; format: functional, organism-based; in short: as §2
[21] = Binding affinity of [125I]T4 to rat liver nuclear extract (CONTROL); in short: as §1
[22] = Binding affinity of [125I]T4 to rat liver nuclear extract at a dose of 12 ug/Kg; in short: as §1
[23] = Binding affinity of [125I]T4 to rat liver nuclear extract at a dose of 25 ug/Kg; in short: as §1
[24] = Binding affinity of [125I]-T4 to rat liver nuclear extract at a dose of 37 ug/Kg; in short: as §1
[25] = Binding affinity of [125I]T4 to rat liver nuclear extract at a dose of 50 ug/Kg; in short: as §1

With `Clc1cc2c(cc1Cl)Oc1cc(Cl)c(Cl)cc1O2` [2,3,7,8-TETRACHLORODIBENZO-P-DIOXIN] the Activity (Rattus norvegicus [1]) was less than 3.24 nM/mg, the Activity (Rattus norvegicus [2]) was less than 4.06 nM/mg and the Activity (Rattus norvegicus [3]) was less than 4.12 nM/mg. For the same compound, the Activity (Rattus norvegicus [4]) was less than 8.71 nM/mg, the Activity (Rattus norvegicus [5]) was less than 6.65 nM/mg and the Weight (Rattus norvegicus [6]) was 302 g. For the same compound, the Weight (Rattus norvegicus [7]) was 293 g, the Weight (Rattus norvegicus [8]) was less than 273 g and the Weight (Rattus norvegicus [9]) was less than 274 g. It also gave a Weight (Rattus norvegicus [10]) of less than 271 g, a Weight (Rattus norvegicus [11]) of less than 18.9 g and a Weight (Rattus norvegicus [12]) of less than 18.3 g. It also gave a Weight (Rattus norvegicus [13]) of less than 19.3 g, a Weight (Rattus norvegicus [14]) of less than 19.9 g and a Weight (Rattus norvegicus [15]) of 15.1 g. The Serum T4 (Rattus norvegicus [16]) was less than 5.6 µg/dL, the Serum T4 (Rattus norvegicus [17]) was less than 4.4 µg/dL and the Serum T4 (Rattus norvegicus [18]) was less than 4.1 µg/dL. It also gave a Serum T4 (Rattus norvegicus [19]) of less than 4.2 µg/dL, a Serum T4 (Rattus norvegicus [20]) of 7.6 µg/dL and a Kd [21] of 0.7 nM. It also gave a Kd [22] of 0.48 nM, a Kd [23] of 0.56 nM and a Kd [24] of 0.69 nM. The Kd [25] was 0.72 nM.

From ChEMBL document CHEMBL1123874, “Polychlorinated biphenyls and related compound interactions with specific binding sites for thyroxine in rat liver nuclear extracts” (J Med Chem, 1987)
